# Marks after values point to notes of the source that are not given here.
# Tests used:
# [1] = Kinetic aqueous solubility by UV/Vis absorbance in PBS buffer; type: physicochemical; conditions: pH 7.4, PBS buffer
# [2] = Pharmacokinetic evaluation after single iv and po administration; type: in vivo, male CD-1 mice; conditions: for Clearance as share of mouse hepatic blood flow: male CD-1 mice, hepatic blood flow ~90 mL/min/kg; for Fraction of oral dose absorbed / Share of absorbed dose metabolized during the first-pass: mice, po; for Fraction of oral dose absorbed: accounting for first-pass effects; for Share of absorbed dose metabolized during the first-pass: assuming hepatic elimination
# [3] = system: Notch processing by γ-secretase; assay: Notch processing in H4-APP751 cells transfected with the NΔE construct; type: cell-based, human; conditions: 24hrs, 22d 10 μM and 1 μM, DAPT 300 nM and 100 nM
# How it was run: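 H4 human neuroglioma cells stably overexpressing human APP751 were transfected with an […] Myc-tagged NΔE Notch construct. They were then treated with the test compound, a reference γ-secretase inhibitor or vehicle for 24 h and harvested 48 h post-transfection. Western blots were probed with anti-Myc antibody to detect NΔE and NICD, with β-actin as loading control.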
# [4] = system: Aβ38, Aβ40, Aβ42 and total Aβ peptide levels in SHSY5Y-APP cells; assay: Meso Scale multiplex assay of Aβ peptides in SHSY5Y-APP cells; type: cell-based, human; conditions: concentration response
# How it was run: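 Human SH-SY5Y neuroblastoma cells stably overexpressing wild-type human APP751 were exposed to the test compound at a range of concentrations. Aβ38, Aβ40, Aβ42 and total Aβ in the samples were measured by Meso Scale Sector 6000 multiplex assay. Plates were read on an MSD SECTOR Imager after read buffer was added, and peptide concentrations were back-fitted from their respective standard curves.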
# [5] = system: Aβ42 levels (γ-secretase modulation) in SHSY5Y-APP cells; assay: Cell-based ELISA assay for measuring extracellular Aβ42 levels; design: species or system human
# [6] = system: plasma Aβ38, Aβ40 and Aβ42 levels; assay: Pharmacodynamic study using J20 mice; type: in vivo, female J20 mice; conditions: daily oral, 3-day treatment; for Effect on plasma Aβ42 and Aβ40: 25, 50 and 100 mg/kg; for Effect on Aβ38 levels: plasma
# How it was run: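 Female J20 transgenic mice (5–6 months old, n=5/dose) received the test compound or vehicle (5% NMP/95% PEG300) by oral gavage once daily for three days. Animals were killed 4 h after the day-3 dose, and plasma and brain were collected. Aβ38, Aβ40 and Aβ42 were quantified with Meso Scale multiplex kits, and data were analysed as mean ± SEM with ANOVA.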
# [7] = system: plasma and brain Aβ38, Aβ40 and Aβ42 levels; assay: Pharmacodynamic study using Tg2576 mice; type: in vivo, female Tg2576 mice; conditions: 50 mg/kg, oral daily, 14 days
# How it was run: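 Dosing was by oral gavage in female Tg2576 mice (5–6 months old, n=12/dose), given the test compound or vehicle (5% NMP/95% PEG300) daily for 14 consecutive days. Mice were killed 4 h after the final dose on day 14, and plasma and brain were harvested. Aβ38, Aβ40 and Aβ42 were measured by Meso Scale multiplex assay, and results were expressed as mean ± SEM with ANOVA.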
# [8] = male, CD-1, mouse, plasma, iv, 1 mg/kg
Structure (SMILES),Fraction of oral dose absorbed [2],Parent Aβ42 IC50 [5],"clearance at 24 h [2, 8]",other results
"CCn1nc2c(c1Nc1nc(-c3ccc(-n4cnc(C)c4)c(OC)n3)cs1)CCCC2 [Compound 22d, N-(2-ethyl-4,5,6,7-tetrahydro-2H-indazol-3-yl)-4-(6-methoxy-5-(4-methyl-1H-imidazol-1-yl)pyridin-2-yl)thiazol-2-amine]",~90%,,,Kin. Aq. Sol. [1]: 4.5* μM; Clearance as share of mouse hepatic blood flow ([2]; iv): approximately 40%; Share of absorbed dose metabolized during the first-pass [2]: approximately 40%; Notch processing (NΔE to NICD) [3]: did not inhibit; Aβ38 levels [4]: potentiated; Aβ40 levels [4]: suppressed; Aβ42 levels [4]: suppressed; total levels of Aβ [4]: no change
"COc1nc(-c2csc(Nc3c4c(nn3CCF)CCCC4)n2)ccc1-n1cnc(C)c1 [Compound 46, N-(2-(2-fluoroethyl)-4,5,6,7-tetrahydro-2H-indazol-3-yl)-4-(6-methoxy-5-(4-methyl-1H-imidazol-1-yl)pyridin-2-yl)thiazol-2-amine]",nearly complete,110 nM,57.8 mL/min/kg,Share of absorbed dose metabolized during the first-pass [2]: approximately 60%; Effect on plasma Aβ42 and Aβ40 [6]: plateau between 50 and 100 mg/kg; Effect on Aβ38 levels [6]: reduced
"CCn1nc(C2(C)CC2)cc1Nc1nc(-c2ccc(-n3cnc(C)c3)c(OC)n2)cs1 [Compound 59, N-(1-ethyl-3-(1-methylcyclopropyl)-1H-pyrazol-5-yl)-4-(6-methoxy-5-(4-methyl-1H-imidazol-1-yl)pyridin-2-yl)thiazol-2-amine]",,,12.1 mL/min/kg,Clearance as share of mouse hepatic blood flow ([2]; iv): approximately 13%
"CCn1nc(C(F)(F)F)cc1Nc1nc(-c2ccc(-n3cnc(C)c3)c(OC)n2)cs1 [Compound 60, N-(1-ethyl-3-(trifluoromethyl)-1H-pyrazol-5-yl)-4-(6-methoxy-5-(4-methyl-1H-imidazol-1-yl)pyridin-2-yl)thiazol-2-amine]",greater than 80%,98 nM,26.8 mL/min/kg,
"COc1nc(-c2csc(Nc3c4c(nn3C)CCC4)n2)ccc1-n1cnc(C)c1 [Compound 63, 4-(6-methoxy-5-(4-methyl-1H-imidazol-1-yl)pyridin-2-yl)-N-(2-methyl-2,4,5,6-tetrahydrocyclopenta[c]pyrazol-3-yl)thiazol-2-amine]",greater than 80%,>1000 nM,21.8 mL/min/kg,Clearance as share of mouse hepatic blood flow ([2]; iv): ~24%
"CCn1nc2c(c1Nc1nc(-c3ccc(-n4cnc(C)c4)c(OC)n3)cs1)CCC2 [Compound 64, N-(2-ethyl-2,4,5,6-tetrahydrocyclopenta[c]pyrazol-3-yl)-4-(6-methoxy-5-(4-methyl-1H-imidazol-1-yl)pyridin-2-yl)thiazol-2-amine]",greater than 80%,41 nM,43.5 mL/min/kg,"half-life [2, 8]: 42 min; Effect on plasma Aβ42 and Aβ40 [6]: dose-dependent reduction; Effect on Aβ38 levels [6]: reduced; Effect on plasma Aβ38 levels [7]: potentiating; Effect on plasma Aβ42 and Aβ40 levels [7]: decreased"
"COc1nc(-c2csc(Nc3c4c(nn3C3CCC3)CCC4)n2)ccc1-n1cnc(C)c1 [Compound 67, N-(2-cyclobutyl-2,4,5,6-tetrahydrocyclopenta[c]pyrazol-3-yl)-4-(6-methoxy-5-(4-methyl-1H-imidazol-1-yl)pyridin-2-yl)thiazol-2-amine]",,92 nM,,
"COc1nc(-c2csc(Nc3c4c(nn3CC(F)(F)F)CCC4)n2)ccc1-n1cnc(C)c1 [Compound 69, 4-(6-methoxy-5-(4-methyl-1H-imidazol-1-yl)pyridin-2-yl)-N-(2-(2,2,2-trifluoroethyl)-2,4,5,6-tetrahydrocyclopenta[c]pyrazol-3-yl)thiazol-2-amine]",,94 nM,,
"COc1nc(-c2csc(Nc3c4c(nn3CCO)CCC4)n2)ccc1-n1cnc(C)c1 [Compound 70, 2-(3-((4-(6-methoxy-5-(4-methyl-1H-imidazol-1-yl)pyridin-2-yl)thiazol-2-yl)amino)-5,6-dihydrocyclopenta[c]pyrazol-2(4H)-yl)ethanol]",,>1000 nM,,
"CCn1nc2c(c1Nc1nc(-c3ccc(-n4cnc(C)c4)c(OC)n3)cs1)CCC2(C)C [Compound 71, N-(2-ethyl-6,6-dimethyl-2,4,5,6-tetrahydrocyclopenta[c]pyrazol-3-yl)-4-(6-methoxy-5-(4-methyl-1H-imidazol-1-yl)pyridin-2-yl)thiazol-2-amine]",,62 nM,,
"CCn1nc2c(c1Nc1nc(-c3ccc(-n4cnc(C)c4)c(OC)n3)cs1)CCCCC2 [Compound 73, N-(2-ethyl-2,4,5,6,7,8-hexahydrocyclohepta[c]pyrazol-3-yl)-4-(6-methoxy-5-(4-methyl-1H-imidazol-1-yl)pyridin-2-yl)thiazol-2-amine]",,114 nM,,
"CCn1nccc1Nc1nc(-c2ccc(-n3cnc(C)c3)c(OC)n2)cs1 [Compound 74, N-(1-ethyl-1H-pyrazol-5-yl)-4-(6-methoxy-5-(4-methyl-1H-imidazol-1-yl)pyridin-2-yl)thiazol-2-amine]",,>1000 nM,,
"C[C@H](NC(=O)Cc1cc(F)cc(F)c1)C(=O)N[C@H](C(=O)OC(C)(C)C)c1ccccc1 [DAPT, reference compound]",,,,Notch processing (NΔE to NICD) [3]: significantly inhibits

# From publication PMC7917164 (Bioorganic & medicinal chemistry, 2020)
